Test [1] deals with T1, B1 bradykinin receptor (Homo sapiens) (UniProt P46663).
T1 sequence (whole entry): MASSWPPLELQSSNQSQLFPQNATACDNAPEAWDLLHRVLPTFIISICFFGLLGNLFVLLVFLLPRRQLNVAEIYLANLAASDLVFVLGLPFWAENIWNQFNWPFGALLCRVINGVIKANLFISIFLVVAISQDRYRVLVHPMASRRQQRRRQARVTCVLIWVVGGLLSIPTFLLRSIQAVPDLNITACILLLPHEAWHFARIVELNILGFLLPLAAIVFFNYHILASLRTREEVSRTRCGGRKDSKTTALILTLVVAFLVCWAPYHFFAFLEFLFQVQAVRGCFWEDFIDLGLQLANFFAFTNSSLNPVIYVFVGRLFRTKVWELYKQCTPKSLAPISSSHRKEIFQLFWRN
Briefly: Intrinsic activity was determined. Type of test: functional. The following applies: Oryctolagus cuniculus.

Test [2] concerns the target T2, B2 bradykinin receptor (Homo sapiens) (UniProt P30411).
T2 sequence (whole entry): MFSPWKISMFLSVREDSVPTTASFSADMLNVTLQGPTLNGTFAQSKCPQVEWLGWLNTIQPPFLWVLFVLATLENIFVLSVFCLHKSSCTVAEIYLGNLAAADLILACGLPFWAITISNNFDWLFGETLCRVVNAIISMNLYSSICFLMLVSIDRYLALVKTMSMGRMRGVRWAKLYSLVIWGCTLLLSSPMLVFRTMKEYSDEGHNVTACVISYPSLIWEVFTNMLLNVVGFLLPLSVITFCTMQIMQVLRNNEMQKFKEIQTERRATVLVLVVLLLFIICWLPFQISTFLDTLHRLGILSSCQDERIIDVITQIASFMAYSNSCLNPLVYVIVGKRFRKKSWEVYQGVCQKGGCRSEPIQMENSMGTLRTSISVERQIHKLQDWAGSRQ
The test can be described thus: Percent agonistic activity in rabbit jugular vein expressing B2 receptor relative to bradykinin. The following applies: Oryctolagus cuniculus. The class given is functional. The essentials:
(§1)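 Isolated rabbit jugular vein strips were equilibrated about 2 h with protease inhibitor SQ 14225 (100 ng/mL) under incandescent light, with no UV. pD₂ was taken as −log of the half-maximal concentration. Relative affinity is given as percent of BK. Specificity was checked by desensitization with BK or an analogue. Antagonists were given as pA₂ from the ID₅₀ that reduces a double agonist dose to a single-dose response.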

Test [3] concerns the target T2, B2 bradykinin receptor (Homo sapiens). The test can be described thus: In vitro 50 % Maximal response in jugular vein expressing B2 receptor. Type of test: functional. As to conditions: Oryctolagus cuniculus. The essentials: as §1
Test [4] is filed under the species Oryctolagus cuniculus. The test can be described thus: The compound was tested in vitro (0.1 uM) on rabbit aorta for residual response in presence of ultraviolet light. The class given is functional. The following applies: in the assay text read “rabbit jugular vein” for “rabbit aorta”. Put shortly:
(§2)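 Aorta strips in cycloheximide were challenged twice with [des-Arg⁹]BK and checked with 3 µM noradrenaline and 0.2 µM [Sar¹]angiotensin II. They were then incubated with 100 µM (4'-amino)Phe plus the photolabel and irradiated 10 min around 365 nm (18 mW/cm²). This was done once or twice. Residual [des-Arg⁹]BK response at 60 min was expressed as percent of reference tissues.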

For test [5], the system named is B2 bradykinin receptor (Oryctolagus cuniculus). The test can be described thus: Relative affinity against B2 receptor relative to bradykinin.
The test system is the same in test [6]. Briefly: Agonistic activity (pD2) in rabbit jugular vein expressing B2 receptor relative to bradykinin.
The species named for test [7] is Oryctolagus cuniculus. The test can be described thus: The compound was tested in vitro (3 uM) on rabbit jugular vein for residual response in absence of ultraviolet light. Type of test: functional. Put shortly:
(§3)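 Jugular vein strips were treated exactly as in the photolabeling protocol (scavenger 100 µM (4'-amino)Phe plus analogue) but without light. Residual BK response was measured 60 min after the last treatment against reference tissues. Results were discarded if reference tissues lost over 25% sensitivity.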

The species named for test [8] is Oryctolagus cuniculus. Briefly: The compound was tested in vitro (1.0 uM) on rabbit jugular vein for residual response in presence of ultraviolet light. Type of test: functional. The essentials: (§4)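 Jugular vein strips were challenged twice with BK and checked with 1 µM [Nle¹¹]substance P and 7 µM histamine. They were then incubated with 100 µM (4'-amino)Phe plus the photolabel and irradiated 10 min around 365 nm (18 mW/cm²) at maximal contraction or after 5 min. This was done once or twice. BK response at 60 min was expressed as percent of reference tissues, rechecked every 45 min.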

The species entered for test [9] is Oryctolagus cuniculus. Briefly: Competitive protection towards rabbit jugular vein in the presence of light. The class given is functional. Put shortly:
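Rabbit jugular vein strips (B2), with SQ 14225 100 ng/mL present after about 2 h equilibration. 5 µM BK added before the photolabel, scavenger (4'-amino)Phe 100 µM, and 10 min irradiation around 365 nm (18 mW/cm²). Residual BK response read 60 min after treatment, relative to reference tissues.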

For test [10], the species on record is Oryctolagus cuniculus. Briefly: The compound was tested in vitro (0.2 uM) on rabbit jugular vein for residual response in presence of ultraviolet light. Type of test: functional. The essentials: as §4
The species named for test [11] is Oryctolagus cuniculus. The test can be described thus: In vitro 50 % Maximal response in rabbit aorta expressing B1 receptor. Type of test: functional. As to conditions: read-out: ED50 (the source's name).
For test [12], the species on record is Oryctolagus cuniculus. Briefly: Competitive protection towards rabbit aorta in the presence of light. Type of test: functional. Put shortly:
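Rabbit aorta strips (B1), with cycloheximide 10 µg/mL present after 3 h equilibration. Tissue pretreated with 50 µM [Leu⁸,des-Arg⁹]BK before the photolabel, scavenger (4'-amino)Phe 100 µM, and 10 min irradiation around 365 nm (18 mW/cm²). Residual [des-Arg⁹]BK response read 60 min after treatment, relative to reference tissues.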

The species entered for test [13] is Oryctolagus cuniculus. The test can be described thus: The compound was tested in vitro on rabbit aorta for residual response in presence of ultraviolet light. The class given is functional. The essentials:
as §2

The species named for test [14] is Oryctolagus cuniculus. Briefly: The compound was tested in vitro (0.1 uM) on rabbit jugular vein for residual response in presence of ultraviolet light. Type of test: functional. The essentials:
as §4

Test [15] is filed under the species Oryctolagus cuniculus. The test can be described thus: The compound was tested in vitro on rabbit aorta for residual response in absence of ultraviolet light. The class given is functional. Put shortly: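 Aorta strips were treated as in the photolabeling protocol but without light, or with light alone. Residual [des-Arg⁹]BK response was measured 60 min later against reference tissues. Darkroom testing was done in triplicate for the visible-light-absorbing analogue.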

The test system of test [16] is B2 bradykinin receptor (Oryctolagus cuniculus). Briefly: In vitro 50 % Maximal response in jugular vein expressing B2 receptor.
For test [17] the test system is unchanged. Briefly: In vitro 50 % Maximal response in rabbit jugular vein expressing B2 receptor.
The species named for test [18] is Oryctolagus cuniculus. Briefly: The compound was tested (0.5 micro M) in vitro on rabbit jugular vein for residual response in presence of ultraviolet light. The class given is functional. The essentials:
as §4

The species named for test [19] is Oryctolagus cuniculus. The test can be described thus: The compound was tested in vitro (2.0 uM) on rabbit jugular vein for residual response in absence of ultraviolet light. Type of test: functional. Put shortly:
as §3

Consider eleven compounds from ChEMBL document CHEMBL1121899, “Biological activities of photoaffinity labeling analogues of kinins and their irreversible effects on kinin receptors” (1981).

Where a SMILES comes first, the peptide text is derived from it.

Regarding H-RPPGFSPFR-OH [BRADYKININ], the Alpha E in [1] was 1. In test [2], this compound yielded a Relative affinity of 100%. In [3], this compound came in with an ED50 of 0.00165 µM. The Response in the test filed under Oryctolagus cuniculus [4] is 92%.
Turning to `N#[N+]c1ccc(C[C@H](NC(=O)CNC(=O)[C@@H]2CCCN2C(=O)[C@@H]2CCCN2C(=O)[C@@H](N)CCCN=C(N)N)C(=O)N[C@@H](CO)C(=O)N2CCC[C@H]2C(=O)N[C@@H](Cc2ccccc2)C(=O)N[C@@H](CCCN=C(N)N)C(=O)O)cc1` (HELM PEPTIDE1{R.P.P.G.[N#[N+]c1ccc(C[C@H](N[*:1])C(=O)[*:2])cc1].S.P.F.R}$$$$V2.0), the Relative affinity in [5] was 9%. For the same compound, the Alpha E in test [1] was determined as 1. In [6], this compound yielded a pD of 7.73 M. Besides, the Response in the test filed under Oryctolagus cuniculus [7] is on record as 92%. In [3], this compound had an ED50 of 0.025 µM.
For the compound `[N-]=[N+]=Nc1ccc(C[C@H](NC(=O)CNC(=O)[C@@H]2CCCN2C(=O)[C@@H]2CCCN2C(=O)[C@@H](N)CCCNC(=N)N)C(=O)N[C@@H](CO)C(=O)N2CCC[C@H]2C(=O)N[C@@H](Cc2ccccc2)C(=O)N[C@@H](CCCNC(=N)N)C(=O)O)cc1` (HELM PEPTIDE1{R.P.P.G.[[N-]=[N+]=Nc1ccc(C[C@H](N[*:1])C(=O)[*:2])cc1].S.P.F.R}$$$$V2.0), the Alpha E in [1] was 1. For the same compound, in test [2], the Relative affinity was determined as 17%. The Response in the test filed under Oryctolagus cuniculus [8] was determined as 44%. For the same compound, the Competitive protection in the test listed under Oryctolagus cuniculus [9] was 91. For the same compound, the ED50 in test [3] is 0.01 µM.
`[N-]=[N+]=Nc1ccc(C[C@H](NC(=O)[C@@H]2CCCN2C(=O)[C@H](CO)NC(=O)[C@H](Cc2ccccc2)NC(=O)CNC(=O)[C@@H]2CCCN2C(=O)[C@@H]2CCCN2C(=O)[C@@H](N)CCCN=C(N)N)C(=O)N[C@@H](CCCN=C(N)N)C(=O)O)cc1` (HELM PEPTIDE1{R.P.P.G.F.S.P.[[N-]=[N+]=Nc1ccc(C[C@H](N[*:1])C(=O)[*:2])cc1].R}$$$$V2.0): the Response in the test listed under Oryctolagus cuniculus [10] is 85%. In test [1], the Alpha E stood at 1. The compound further had a Relative affinity in test [2] of 23%. Also, the ED50 in [3] was found to be 0.007 µM.
`NC(N)=NCCC[C@H](N)C(=O)N1CCC[C@H]1C(=O)N1CCC[C@H]1C(=O)NCC(=O)N[C@@H](Cc1ccccc1)C(=O)N[C@@H](CO)C(=O)N1CCC[C@H]1C(=O)N[C@@H](Cc1ccc([N+](=O)[O-])cc1)C(=O)O`: in the test filed under Oryctolagus cuniculus [11], the EC50 was more than 100 µM. For the same compound, the Competitive protection in the test listed under Oryctolagus cuniculus [12] is 75. In the test listed under Oryctolagus cuniculus [13], the Response is 76%.
For `NC(N)=NCCC[C@H](NC(=O)[C@H](Cc1ccc([N+](=O)[O-])cc1)NC(=O)[C@@H]1CCCN1C(=O)[C@H](CO)NC(=O)[C@H](Cc1ccccc1)NC(=O)CNC(=O)[C@@H]1CCCN1C(=O)[C@@H]1CCCN1C(=O)[C@@H](N)CCCN=C(N)N)C(=O)O` (HELM PEPTIDE1{R.P.P.G.F.S.P.[O=C([C@H](Cc1ccc([N+](=O)[O-])cc1)N[*:1])[*:2]].R}$$$$V2.0), the Response in the test filed under Oryctolagus cuniculus [14] stood at 91%. In test [1], this compound showed an Alpha E of 1. The Relative affinity in [2] came to 25%. The same compound returned an ED50 in test [3] of 0.0066 µM.
For the compound `[N-]=[N+]=Nc1ccc(C[C@H](NC(=O)[C@@H]2CCCN2C(=O)[C@H](CO)NC(=O)[C@H](Cc2ccccc2)NC(=O)CNC(=O)[C@@H]2CCCN2C(=O)[C@@H]2CCCN2C(=O)[C@@H](N)CCCN=C(N)N)C(=O)O)cc1`, the EC50 in the test listed under Oryctolagus cuniculus [11] came out at 8.56 µM. Besides, in [1], the Alpha E is 0. The Competitive protection in the test filed under Oryctolagus cuniculus [12] is recorded as 95. The Response in the test listed under Oryctolagus cuniculus [13] worked out at 37%.
Regarding `N#[N+]c1ccc(C[C@H](NC(=O)[C@@H]2CCCN2C(=O)[C@H](CO)NC(=O)[C@H](Cc2ccccc2)NC(=O)CNC(=O)[C@@H]2CCCN2C(=O)[C@@H]2CCCN2C(=O)[C@@H](N)CCCN=C(N)N)C(=O)O)cc1`, in the test filed under Oryctolagus cuniculus [11], the EC50 was 0.824 µM. The compound further had an Alpha E in test [1] of 1. The compound also showed a Response in the test filed under Oryctolagus cuniculus [15] of 95%.
As to `NC(N)=NCCC[C@H](NC(=O)[C@H](Cc1ccccc1)NC(=O)[C@@H]1CCCN1C(=O)[C@H](CO)NC(=O)[C@H](Cc1ccc([N+](=O)[O-])cc1)NC(=O)CNC(=O)[C@@H]1CCCN1C(=O)[C@@H]1CCCN1C(=O)[C@@H](N)CCCN=C(N)N)C(=O)O` (HELM PEPTIDE1{R.P.P.G.[O=C([C@H](Cc1ccc([N+](=O)[O-])cc1)N[*:1])[*:2]].S.P.F.R}$$$$V2.0), in test [1], the Alpha E was found to be 1. The compound further had an ED50 in test [16] of 0.024 µM. The Relative affinity in [2] is 7%. This compound also had a pD in test [17] of 7.62 M. Also, in the test listed under Oryctolagus cuniculus [18], the Response is 88%.
In turn, `N#[N+]c1ccc(C[C@H](NC(=O)[C@@H]2CCCN2C(=O)[C@H](CO)NC(=O)[C@H](Cc2ccccc2)NC(=O)CNC(=O)[C@@H]2CCCN2C(=O)[C@@H]2CCCN2C(=O)[C@@H](N)CCCN=C(N)N)C(=O)N[C@@H](CCCN=C(N)N)C(=O)O)cc1` (HELM PEPTIDE1{R.P.P.G.F.S.P.[N#[N+]c1ccc(C[C@H](N[*:1])C(=O)[*:2])cc1].R}$$$$V2.0) registered an Alpha E in test [1] of 1. In test [2], this compound registered a Relative affinity of 9%. The compound further showed a Response in the test listed under Oryctolagus cuniculus [19] of 94%. The ED50 in test [3] is 0.025 µM.
Regarding `NC(N)=NCCC[C@H](N)C(=O)N1CCC[C@H]1C(=O)N1CCC[C@H]1C(=O)NCC(=O)N[C@@H](Cc1ccccc1)C(=O)N[C@@H](CO)C(=O)N1CCC[C@H]1C(=O)N[C@@H](Cc1ccccc1)C(=O)O`, in the test filed under Oryctolagus cuniculus [11], the EC50 turned out to be 0.068 µM. Also, in test [1], the Alpha E amounted to 1. Moreover, the Response in the test listed under Oryctolagus cuniculus [13] is listed as 85%.
